The results in this text go back to ChEMBL document CHEMBL4145574, “Inhibition of Breast Cancer Cell Migration by Cyclotides Isolated from Pombalia calceolaria” (J Nat Prod, 2018).

The structures appear in SMILES notation. Where a SMILES comes first, the peptide text is derived from it. Bridges are numbered along the chain shown (N, C = ends). Where only a bound is given, the exact number is not on record here.

The IC50 is the midpoint of a concentration-inhibition curve. The term inhibition denotes how much of the control response was suppressed. Low values mean a weak effect, high ones a strong effect.

For data set [1], the system named is MDA-MB-231. Description: Cytotoxicity against human MDA-MB-231 cells assessed as cell death after 24 hrs by MTS assay. The data set is classed as functional, cell-based. To be noted: MDA-MB-231, 24 h. The method, boiled down: (§1)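 MDA-MB-231 cells in DMEM with 10% FBS at 37 °C, 5% CO2, seeded at 4 × 10^3 cells/well. After 24 h, seven concentrations (20−0.03 μM) were added in triplicate, with doxorubicin as control. After 24 h exposure, MTS was added for 4 h at 37 °C and absorbance read at 490 nm. Viability is relative to control wells; IC50 is from nonlinear regression. At least two independent experiments.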
(Tetrazolium dyes change colour on reduction, which living cells bring about.)

Data set [2] relates to MDA-MB-231. Description: Cytotoxicity against human MDA-MB-231 cells assessed as cell detachment at 2 to 5 uM. The data set is classed as cell-based. Conditions: mda-mb-231, 5 µM. The method, boiled down:
(§2)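 Toxicity was judged visually during the wound-healing assay. MDA-MB-231 monolayers were scratched, then incubated 22 h at 37 °C in medium with 10% FBS and compound at 10, 5, 2 or 1 μM. Cells were scored for detachment and for morphological change (volume reduction, membrane disintegration).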

Data set [3] has as its system MDA-MB-231. Description: Cytotoxicity against human MDA-MB-231 cells assessed as reduction in cell volume at 2 to 5 uM. It counts as cell-based. To be noted: mda-mb-231, 5 µM. A digest of the protocol:
as §2

The test system of data set [4] is MDA-MB-231. Description: Cytotoxicity against human MDA-MB-231 cells assessed as membrane disintegration at 2 to 5 uM. The data set is classed as cell-based. Conditions: mda-mb-231, 5 µM. The method, boiled down:
as §2

For data set [5], the system named is MDA-MB-231. The data set can be described thus: Cytotoxicity against human MDA-MB-231 cells assessed as cell detachment at 10 uM. The data set is classed as cell-based. Conditions: mda-mb-231, 10 µM. The method, boiled down: as §2
Data set [6] concerns MDA-MB-231. The data set can be described thus: Cytotoxicity against human MDA-MB-231 cells assessed as reduction in cell volume at 10 uM. It counts as cell-based. To be noted: mda-mb-231, 10 µM. The method, boiled down: as §2
Data set [7] deals with MDA-MB-231. The data set can be described thus: Cytotoxicity against human MDA-MB-231 cells assessed as membrane disintegration at 10 uM. It counts as cell-based. Conditions: mda-mb-231, 10 µM. A digest of the protocol:
as §2

Data set [8] deals with MDA-MB-231. Description: Cytotoxicity against human MDA-MB-231 cells assessed as cell death at 20 uM after 24 hrs by MTS assay relative to control. It counts as functional. A digest of the protocol:
as §1

The test system of data set [9] is MDA-MB-231. Description: Inhibition of cell migration in human MDA-MB-231 cells at 1 uM incubated for 22 hrs by scratch wound healing assay relative to control. To be noted: MDA-MB-231, 22 h.
Data set [10] deals with MDA-MB-231. The data set can be described thus: Inhibition of cell migration in human MDA-MB-231 cells at 2 uM incubated for […] by scratch wound healing assay relative to control. It counts as functional. The method, boiled down: (§3)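 MDA-MB-231 cells were seeded at 1 × 10^5 cells/well and grown to a confluent monolayer, then scratched with a pipet tip. Debris was rinsed with FBS-free medium. Cells were incubated 22 h at 37 °C in 10% FBS medium with compound (10, 5, 2, 1 μM), with colchicine as positive control. Wound areas were imaged at 0 and 22 h and measured. Two independent experiments in triplicate, reported as mean ± SD.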

Data set [11] deals with MDA-MB-231. Description: Inhibition of cell migration in human MDA-MB-231 cells at 5 uM incubated for […] by scratch wound healing assay relative to control. It counts as functional. A digest of the protocol: as §3
The subject of data set [12] is MDA-MB-231. Description: Inhibition of cell migration in human MDA-MB-231 cells at 10 uM […] by scratch wound healing assay relative to control. It counts as functional. To be noted: MDA-MB-231, 22 h, in the assay text read “22 hrs” for “24 hrs”. The method, boiled down: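 MDA-MB-231 cells in DMEM + 10% FBS, 37 °C, 5% CO2; 1 × 10^5 cells/well grown to confluence, monolayer scratched with pipet tip, debris rinsed with FBS-free medium. Incubated 22 h at 37 °C in 10% FBS medium with compound (10, 5, 2, 1 μM). Wound areas imaged at 0 and 22 h and measured; cell toxicity judged visually. Colchicine positive control. Two independent experiments in triplicate, mean ± SD.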

On to `CC[C@H](C)[C@@H]1NC(=O)[C@H](C)NC(=O)[C@H]([C@@H](C)O)NC(=O)[C@H](C(C)C)NC(=O)[C@@H]2CSSC[C@@H]3NC(=O)[C@H](C(C)C)NC(=O)[C@H](CCCNC(=N)N)NC(=O)[C@H](CC(=O)O)NC(=O)[C@H](CCCN)NC(=O)[C@@H]4CSSC[C@H](NC(=O)[C@H](CO)NC(=O)[C@H](CCC(=O)O)NC(=O)[C@H](C)NC(=O)[C@H](CSSC[C@H](NC(=O)CNC(=O)[C@H](CC(C)C)NC1=O)C(=O)N[C@@H](CO)C(=O)N4)NC(=O)[C@@H]1CCCN1C(=O)[C@H]([C@@H](C)CC)NC(=O)CNC(=O)[C@H](CC(N)=O)NC(=O)[C@H](Cc1ccc(O)cc1)NC3=O)C(=O)N[C@@H](C(C)C)C(=O)N[C@@H](Cc1ccccc1)C(=O)N[C@@H]([C@@H](C)CC)C(=O)N1CCC[C@H]1C(=O)N2` [listing 1 of 2 here], for which the IC50 in [1] amounted to 2700 nM. The Activity entry in [2], in data set [3], in data set [4], in data set [5], in [6] and in [7] was “Toxic” throughout.

As to `CC[C@H](C)[C@@H]1NC(=O)[C@H](C)NC(=O)[C@H]([C@@H](C)O)NC(=O)[C@H](C(C)C)NC(=O)[C@@H]2CSSC[C@@H]3NC(=O)[C@H](C(C)C)NC(=O)[C@H](CCCNC(=N)N)NC(=O)[C@H](CC(=O)O)NC(=O)[C@H](CCCN)NC(=O)[C@@H]4CSSC[C@H](NC(=O)[C@H](CO)NC(=O)[C@H](CCC(=O)O)NC(=O)[C@H](C)NC(=O)[C@H](CSSC[C@H](NC(=O)CNC(=O)[C@H](CC(C)C)NC1=O)C(=O)N[C@@H](CO)C(=O)N4)NC(=O)[C@@H]1CCCN1C(=O)[C@H]([C@@H](C)CC)NC(=O)CNC(=O)[C@H](CC(N)=O)NC(=O)[C@H](Cc1ccc(O)cc1)NC3=O)C(=O)N[C@@H](C(C)C)C(=O)N[C@@H](Cc1ccccc1)C(=O)N[C@@H]([C@@H](C)CC)C(=O)N1CCC[C@H]1C(=O)N2` [listing 2 of 2 here], the Activity in data set [8] is on record as >80%. The compound also registered an inhibition at 1 µM in data set [9] of 0%.

With `CC[C@H](C)[C@@H]1NC(=O)[C@H](C)NC(=O)[C@H](CO)NC(=O)[C@H](CO)NC(=O)[C@H]([C@@H](C)CC)NC(=O)[C@@H]2CSSC[C@@H]3NC(=O)[C@H](C(C)C)NC(=O)[C@H](CCCN)NC(=O)[C@H](CC(N)=O)NC(=O)[C@H](CCCN)NC(=O)[C@@H]4CSSC[C@H](NC(=O)[C@H](CO)NC(=O)[C@H](CCC(=O)O)NC(=O)CNC(=O)[C@H](CSSC[C@H](NC(=O)CNC1=O)C(=O)N[C@@H](CO)C(=O)N4)NC(=O)[C@@H]1CCCN1C(=O)[C@H]([C@@H](C)CC)NC(=O)CNC[C@@H](C(N)=O)NC(=O)[C@H](CCCN)NC(=O)[C@H](Cc1ccc(O)cc1)NC3=O)C(=O)N[C@@H](C(C)C)C(=O)N[C@@H](Cc1c[nH]c3ccccc13)C(=O)N[C@@H]([C@@H](C)CC)C(=O)N1CCC[C@H]1C(=O)N2` [listing 1 of 2 here], in data set [1], the half-maximal inhibitory concentration (IC50) amounted to 9800 nM. Also, the Activity entry in data set [5], in [6] and in data set [7] was “Toxic” throughout.

Turning to `CC[C@H](C)[C@@H]1NC(=O)[C@H](C)NC(=O)[C@H](CO)NC(=O)[C@H](CO)NC(=O)[C@H]([C@@H](C)CC)NC(=O)[C@@H]2CSSC[C@@H]3NC(=O)[C@H](C(C)C)NC(=O)[C@H](CCCN)NC(=O)[C@H](CC(N)=O)NC(=O)[C@H](CCCN)NC(=O)[C@@H]4CSSC[C@H](NC(=O)[C@H](CO)NC(=O)[C@H](CCC(=O)O)NC(=O)CNC(=O)[C@H](CSSC[C@H](NC(=O)CNC1=O)C(=O)N[C@@H](CO)C(=O)N4)NC(=O)[C@@H]1CCCN1C(=O)[C@H]([C@@H](C)CC)NC(=O)CNC[C@@H](C(N)=O)NC(=O)[C@H](CCCN)NC(=O)[C@H](Cc1ccc(O)cc1)NC3=O)C(=O)N[C@@H](C(C)C)C(=O)N[C@@H](Cc1c[nH]c3ccccc13)C(=O)N[C@@H]([C@@H](C)CC)C(=O)N1CCC[C@H]1C(=O)N2` [listing 2 of 2 here], the Activity in data set [8] is recorded as >80%. This compound displayed an inhibition at 2 µM in data set [10] of 50%. In data set [11], this compound returned an inhibition at 5 µM of 60%. In [9], this compound had an inhibition at 1 µM of 15%.

As to `CC[C@H](C)[C@@H]1NC(=O)[C@H](C)NC(=O)[C@H]([C@@H](C)O)NC(=O)[C@H]([C@@H](C)CC)NC(=O)[C@H]([C@@H](C)O)NC(=O)[C@@H]2CSSC[C@@H]3NC(=O)[C@H](C(C)C)NC(=O)[C@H](CCCNC(=N)N)NC(=O)[C@H](CC(=O)O)NC(=O)[C@H](CCCNC(=N)N)NC(=O)[C@@H]4CSSC[C@H](NC(=O)[C@H](CO)NC(=O)[C@H](CCC(=O)O)NC(=O)[C@H](C)NC(=O)[C@H](CSSC[C@H](NC(=O)CNC(=O)[C@H](CC(C)C)NC1=O)C(=O)N[C@@H](CO)C(=O)N4)NC(=O)[C@@H]1CCCN1C(=O)[C@H](CC(C)C)NC(=O)CNC(=O)[C@H](CC(=O)O)NC(=O)[C@H](Cc1ccc(O)cc1)NC3=O)C(=O)N[C@@H](C(C)C)C(=O)N[C@@H](Cc1ccccc1)C(=O)N[C@@H]([C@@H](C)CC)C(=O)N1CCC[C@H]1C(=O)N2` (cyclo(AESCVFIPCTITAILGCSCRDRVCYDGLPC); disulfide 4-19, 9-24, 17-30) [listing 1 of 2 here], in data set [1], the IC50 is 1800 nM. Moreover, the Activity result in [2], in data set [3], in data set [4], in data set [5], in data set [6] and in data set [7] was “Toxic” in each case.

Turning to `CC[C@H](C)[C@@H]1NC(=O)[C@H](C)NC(=O)[C@H]([C@@H](C)O)NC(=O)[C@H]([C@@H](C)CC)NC(=O)[C@H]([C@@H](C)O)NC(=O)[C@@H]2CSSC[C@@H]3NC(=O)[C@H](C(C)C)NC(=O)[C@H](CCCNC(=N)N)NC(=O)[C@H](CC(=O)O)NC(=O)[C@H](CCCNC(=N)N)NC(=O)[C@@H]4CSSC[C@H](NC(=O)[C@H](CO)NC(=O)[C@H](CCC(=O)O)NC(=O)[C@H](C)NC(=O)[C@H](CSSC[C@H](NC(=O)CNC(=O)[C@H](CC(C)C)NC1=O)C(=O)N[C@@H](CO)C(=O)N4)NC(=O)[C@@H]1CCCN1C(=O)[C@H](CC(C)C)NC(=O)CNC(=O)[C@H](CC(=O)O)NC(=O)[C@H](Cc1ccc(O)cc1)NC3=O)C(=O)N[C@@H](C(C)C)C(=O)N[C@@H](Cc1ccccc1)C(=O)N[C@@H]([C@@H](C)CC)C(=O)N1CCC[C@H]1C(=O)N2` (cyclo(AESCVFIPCTITAILGCSCRDRVCYDGLPC); disulfide 4-19, 9-24, 17-30) [listing 2 of 2 here], the Activity in data set [8] was >80%. Testing at 1 µM in [9] gave an inhibition of 0%.

On to `COc1cc2c(c(OC)c1OC)-c1ccc(OC)c(=O)cc1[C@@H](NC(C)=O)CC2` [COLCHICINE], for which, in [12], testing at 10 µM gave an inhibition of 85%. The inhibition at 1 µM in data set [9] came out at 75%.

Consider `COc1cccc2c1C(=O)c1c(O)c3c(c(O)c1C2=O)C[C@@](O)(C(=O)CO)C[C@@H]3O[C@H]1C[C@H](N)[C@H](O)[C@H](C)O1` [DOXORUBICIN], for which the IC50 in data set [1] was 900 nM.
